According to ChEMBL document CHEMBL1143378, “Inactivation of GABA transaminase by 3-chloro-1-(4-hydroxyphenyl)propan-1-one” (Bioorg Med Chem Lett, 2009):
The source made the active and inactive calls. The calls are words filed in the database; no cut-off is given here.

Key:
Format in all cases: tissue-based
[1] = biological target: 4-aminobutyrate aminotransferase, mitochondrial (Rattus norvegicus) (UniProt P50554); experiment: Inhibition of GABA transaminase in rat brain at 45 uM after 40 mins in presence of alpha-ketoglutarate
Outline: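 Rat brain GABA-T was incubated with GABA, inhibitor (45 μM) and varying α-ketoglutarate concentrations together for 40 min before enzyme activity was measured.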

[2] = biological target: 4-aminobutyrate aminotransferase, mitochondrial (Rattus norvegicus) (UniProt P50554); experiment: Inhibition of GABA transaminase in rat brain at 30 uM for 40 mins in presence of 30 mM alpha-ketoglutarate
Outline: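 Rat brain GABA-T was preincubated with inhibitor (30 μM) for 40 min. Increasing concentrations of α-ketoglutarate, up to 30 mM, were then added and residual activity was measured. A no-inactivator control was run. Values are mean ± SEM, n = 6.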

[3] = biological target: T1, 4-aminobutyrate aminotransferase, mitochondrial (Rattus norvegicus, UniProt P50554); experiment: Inhibition of GABA transaminase in rat brain by Kitz-Wilson plot
Outline: (§1)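 GABA-T was isolated from rat brain. For time-dependent inactivation, log remaining activity was plotted against time at each inactivator concentration. Inverse slopes were then plotted against inverse inactivator concentration, and K_I and k_inact were taken from a Kitz–Wilson plot.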

[4] = biological target: 4-aminobutyrate aminotransferase, mitochondrial (Rattus norvegicus) (UniProt P50554); experiment: Inhibition of GABA transaminase in rat brain at 60 uM after 30 mins by gel filtration
Outline: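 Rat brain GABA-T was incubated with 60 μM inhibitor at 25 °C for 30 min and an aliquot was assayed. The remaining mixture was passed through Sephadex G50 to remove small molecules and assayed again. An identical sample without inactivator served as control. Values are mean ± SEM, n = 6.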

[5] = biological target: T1, 4-aminobutyrate aminotransferase, mitochondrial; experiment: (§2) Activity of GABA transaminase in rat brain
[6] = biological target: 4-aminobutyrate aminotransferase, mitochondrial (Rattus norvegicus) (UniProt P50554); experiment: as §2
[7] = biological target: 4-aminobutyrate aminotransferase, mitochondrial (Rattus norvegicus) (UniProt P50554); experiment: Ratio of Kinact to KI for GABA transaminase in rat brain; outline: as §1

T1 sequence (P50554 whole entry): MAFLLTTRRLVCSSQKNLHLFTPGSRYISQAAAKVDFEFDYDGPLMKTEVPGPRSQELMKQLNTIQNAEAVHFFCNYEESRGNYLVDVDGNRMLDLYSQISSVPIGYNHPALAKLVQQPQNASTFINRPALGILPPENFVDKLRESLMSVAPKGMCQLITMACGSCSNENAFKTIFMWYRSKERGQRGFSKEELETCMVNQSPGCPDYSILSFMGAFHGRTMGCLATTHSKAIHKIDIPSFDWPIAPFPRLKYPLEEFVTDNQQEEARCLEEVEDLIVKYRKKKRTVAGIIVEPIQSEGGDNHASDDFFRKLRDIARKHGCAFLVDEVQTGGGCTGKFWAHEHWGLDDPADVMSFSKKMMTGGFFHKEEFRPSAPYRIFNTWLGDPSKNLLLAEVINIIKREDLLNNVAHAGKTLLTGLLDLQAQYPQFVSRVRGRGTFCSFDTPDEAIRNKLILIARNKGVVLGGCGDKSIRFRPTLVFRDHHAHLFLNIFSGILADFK
Sequence of 4-aminobutyrate aminotransferase, mitochondrial (Rattus norvegicus) (P50554 28-500 limits assumed): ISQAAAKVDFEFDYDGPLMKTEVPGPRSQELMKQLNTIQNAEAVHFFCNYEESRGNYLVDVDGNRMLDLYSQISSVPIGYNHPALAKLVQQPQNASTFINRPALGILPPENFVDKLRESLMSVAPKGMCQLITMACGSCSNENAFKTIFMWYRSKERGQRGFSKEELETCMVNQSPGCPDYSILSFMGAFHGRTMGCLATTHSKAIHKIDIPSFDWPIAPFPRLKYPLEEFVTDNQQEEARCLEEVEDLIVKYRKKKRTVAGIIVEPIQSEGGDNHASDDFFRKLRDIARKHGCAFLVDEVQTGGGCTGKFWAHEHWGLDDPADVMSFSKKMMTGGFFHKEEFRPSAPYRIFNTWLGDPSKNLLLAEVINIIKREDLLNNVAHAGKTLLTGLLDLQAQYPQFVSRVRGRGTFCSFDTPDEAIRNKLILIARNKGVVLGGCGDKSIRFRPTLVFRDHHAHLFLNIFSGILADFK

Row | Activity [1] | Activity [2] | Activity [4] | Ki [5] [µM] | Kinact [6] [min⁻¹] | Ratio [7] | SMILES | IC50 [3] [µM]
1 | inactive | Active | Active | 24.3 | 0.0457 | 1.88 | O=C(CCCl)c1ccc(O)cc1 | 3.99
2 | – | – | – | – | – | – | O=Cc1ccc(O)cc1 [4-HYDROXYBENZALDEHYDE] | 16.5
